Article PMC9719714 (International Journal of Nanomedicine, 2022)
Values joined by “and” are separate entries in the source; they are usually repeats but may differ in a detail not shown here. Equal values may be shown once. Read-outs that look alike come from different tables or passages of the source. One block for each molecule: values may come before it.

What was measured:
MRSA-pvl- [1] = assay: CFU counting method; format: cell-based, Staphylococcus aureus; conditions: 50 µg/mL
Procedure, shortened: (§1)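 S. aureus strains (MRSA ATCC 700699; community-acquired MRSA-pvl+ A33 and MRSA-pvl- 172817 from the lab collection) at 1.5 × 10^5 CFU/mL were combined in well plates with MH broth and test compound (0–1000 μg/mL). Plates were shaken 4 h at 37°C, then diluted 100-fold and swabbed onto MH agar. After drying at room temperature, plates were incubated 18 h at 37°C and colonies counted. Percentage inhibition was calculated relative to distilled water (negative control); cefoxitin served as positive control.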

MRSA-pvl- [2] = assay: Kirby-Bauer disk diffusion test; format: cell-based, Staphylococcus aureus; conditions: 18 h
Procedure, shortened: (§2)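 Disk diffusion followed CLSI 2013. Sterile disks soaked in test compound (0–1000 µg/mL) were placed on MH agar and held 30 min at room temperature for diffusion. Plates were then incubated 18 h at 37°C and zones of inhibition read. Controls were distilled water (negative) and a 30 µg cefoxitin disk (positive). Strains were MSSA ATCC 25923 and community-acquired MRSA-pvl+ (A33) and pvl- (172817) lab isolates.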

MRSA [3] = assay: HRTEM observation of treated bacteria; format: cell-based, Staphylococcus aureus; conditions: 150 µg/mL for 12 h
Procedure, shortened: (§3)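 After the time-kill exposure, MRSA (ATCC 700699) and MSSA (ATCC 25923) cells were processed for electron microscopy. Reagents included glutaraldehyde, cacodylate buffer, osmium tetroxide and acetone, followed by resin embedding. Sections of 1 µm were cut and stained with toluidine blue, and areas were chosen by light microscopy. Sections were then mounted on 100-mesh copper grids, stained 15 min with 1% aqueous uranyl acetate, washed, and imaged at 100 kV.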

MRSA-pvl+ [4] = assay: Kirby-Bauer disk diffusion test; format: cell-based, Staphylococcus aureus; conditions: 18 h
Procedure, shortened: as §2

[5] = In vitro cytotoxicity MTT assay; format: cell-based, murine; conditions: mouse, 3T3 murine fibroblast cells, cell viability
[6] = tested on: 3T3 murine fibroblast cells; assay: In vitro cytotoxicity MTT assay; format: cell-based; conditions: 50 µg/mL, 24 h
zebrafish embryos = assay: Reactive oxygen species; format: in vivo
Procedure, shortened: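 Wild-type AB zebrafish embryos at 24 hpf, one per well and 10 per group, were exposed to five concentrations of test compound for 30, 60, 120 or 240 min. Controls were distilled water and 0.5 mM H2O2. Embryos were washed in PBS and spun 10,000 rpm, 5 min, 4°C. They were homogenized in cold PBS and spun 12,372 rpm, 30 min, 4°C. Supernatant was incubated with DCFH-DA (stock 10 mg/mL in DMSO) 30 min in the dark; fluorescence read at ex 485/em 530 nm, in triplicate.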

MRSA [7] = assay: CFU counting method; format: cell-based; conditions: Staphylococcus aureus, read-out: percentage of inhibition (CFU)
Procedure, shortened: as §1

MRSA-pvl+ [8] = assay: CFU counting method; format: cell-based; conditions: Staphylococcus aureus, read-out: percentage of inhibition (CFU)
Procedure, shortened: as §1

MSSA [9] = assay: Kirby-Bauer disk diffusion test; format: cell-based, Staphylococcus aureus; conditions: 18 h
Procedure, shortened: as §2

MRSA [10] = assay: Time-kill experiment; format: cell-based, Staphylococcus aureus; conditions: for inhibition at 150 µg/mL: Staphylococcus aureus, MRSA, read-out: percentage of inhibition (time-kill)
Procedure, shortened: (§4)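 S. aureus suspension (1.5 × 10^5 CFU/mL) and test compound, prepared at 150 μg/mL before mixing, were added in equal volumes to flasks of MH broth. A flask without test compound served as control. Flasks were shaken at 150 rpm and 37°C for 24 h. At set intervals, 100 μL aliquots were spread on MH agar for colony counts.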

MSSA [11] = assay: Time-kill experiment; format: cell-based, Staphylococcus aureus
Procedure, shortened: as §4

MSSA [12] = assay: HRTEM observation of treated bacteria; format: cell-based, Staphylococcus aureus; conditions: 150 µg/mL for 12 h
Procedure, shortened: as §3

MRSA-pvl+ [13] = assay: Time-kill experiment; format: cell-based, Staphylococcus aureus; conditions: >3 h of exposure (Figure S2)
Procedure, shortened: as §4

MRSA-pvl- [14] = assay: Time-kill experiment; format: cell-based, Staphylococcus aureus; conditions: >3 h of exposure (Figure S2)
Procedure, shortened: as §4

- ROS content (zebrafish embryos; 50 and 300 μg/mL, 60 min post-exposure): significantly elevated
- ROS content (zebrafish embryos; 30 min of exposure): comparable ROS content to control groups
- ROS content (zebrafish embryos; 120 min post-exposure): reverted to the normal range
Structure (SMILES): O=C(O)c1cc(O)c(O)c(O)c1 [GA, Gallic acid]
- inhibition (CFU) (MRSA-pvl- [1]): significant inhibition
- concentration at which growth is inhibited (zone of inhibition) (MRSA-pvl- [2]): 300 µg/mL and 150 µg/mL
- morphological changes of bacterial cells (HRTEM) (MRSA [3]): disrupted morphology and damaged surface
- concentration at which growth is inhibited (zone of inhibition) (MRSA-pvl+ [4]): 300 µg/mL
- viability at 24 h, 50 µg/mL ([5]; 24 h): 22.2%
- viability at 72 h, 50 µg/mL ([5]; 72 h): 4.95%
- cell viability [6]: 22.16%
- inhibition at 50 µg/mL (MRSA [7]): 98.3%
- inhibition at 50 µg/mL (MRSA-pvl+ [8]): 80.1%
- concentration at which growth is inhibited (zone of inhibition) (MSSA [9]): 150 µg/mL
- inhibition at 150 µg/mL (MRSA [10]; 2 h): 44.9%
- inhibition at 150 µg/mL (MRSA [10]): 29.4%
- inhibition at 150 µg/mL (MSSA [11]; Staphylococcus aureus, MSSA, 2 h, read-out: percentage of inhibition (time-kill)): 50.7%
- morphological changes of bacterial cells (HRTEM) (MSSA [12]): disrupted morphology and damaged surface

Structure (SMILES): CO[C@@]1(NC(=O)Cc2cccs2)C(=O)N2C(C(=O)O)=C(COC(N)=O)CS[C@@H]21 [CFX, cefoxitin]
- inhibition (time-kill) (MRSA [10]; >3 h of exposure (Figure S2)): total inhibition
- inhibition (time-kill) (MRSA-pvl+ [13]): total inhibition
- inhibition (time-kill) (MRSA-pvl- [14]): total inhibition
- inhibition (time-kill) (MSSA [11]; >3 h of exposure (Figure S2)): total inhibition
